Experimental data taken from ChEMBL document CHEMBL1140947, “Enantioselectivity in cardioprotection induced by (S)- (-)-2,2-dimethyl-N-(4'-acetamido-benzyl)-4-spiromorpholone-chromane” (2009).

Key:
Assay type in all cases: functional, Heart
Conditions in all cases: route intraperitoneal
[1] = tested on: Rattus norvegicus; experiment: Cardioprotective effect in Langendorff perfused Wistar rat hearts assessed as ischemic damage measured by rate-pressure product-120 at 40 mg/kg, ip
Outline: (§1)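 Rats pretreated intraperitoneally (test agents 40 mg/kg; reference agents 40 or 1 mg/kg); hearts isolated and Langendorff-perfused through an ischemia-reperfusion cycle. Rate-pressure product at 120 min reperfusion expressed as % of the last preischemic minute. After reperfusion, TTC staining of left ventricle (necrotic white/pale pink, healthy red); injured area given as % of total area. Mean ± SE, n = 4-6 experiments.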

[2] = tested on: Rattus norvegicus; experiment: Cardioprotective effect in Langendorff perfused Wistar rat hearts assessed as ratio for ischemic injured area to total area at 40 mg/kg, ip; outline: as §1
[3] = tested on: Rattus norvegicus; experiment: Cardioprotective effect in Langendorff perfused Wistar rat hearts assessed as ischemic damage measured by rate-pressure product-120 at 1 mg/kg, ip; outline: as §1
[4] = tested on: Rattus norvegicus; experiment: Cardioprotective effect in Langendorff perfused Wistar rat hearts assessed as ratio for ischemic injured area to total area at 1 mg/kg, ip; outline: as §1

Compound	Activity [1] [%]	Activity [2] [%]	Activity [3] [%]	Activity [4] [%]
CC(=O)Nc1ccc(CN2C[C@@]3(CC(C)(C)Oc4ccccc43)OCC2=O)cc1	64	16	–	–
CC(=O)Nc1ccc(CN2C[C@]3(CC(C)(C)Oc4ccccc43)OCC2=O)cc1	27	35	–	–
CC(=O)Nc1ccc(CN2CC3(CC(C)(C)Oc4ccccc43)OCC2=O)cc1 (racemic)	59	22	–	–
CC1(C)Oc2ccc(C#N)cc2C(N2CCCC2=O)C1O (stereo not given) [CROMAKALIM]	–	–	86	23
CC1=Nc2ccc(Cl)cc2S(=O)(=O)N1 [DIAZOXIDE]	45	25	–	–
